# pIC50: −log10 of the molar value. Calls of active or inactive are those of the source. The rule behind the calls is not given here.
# Columns and labels:
# [1] = molecular target: T1, Focal adhesion kinase 1 (Homo sapiens, UniProt Q05397); assay: Inhibition of FAK (unknown origin) using Poly(Glu,Tyr) and ATP as substrate measured after 40 mins by Kinase-Glo Plus luminescence assay
# Target sequence in this assay (Q05397 whole entry): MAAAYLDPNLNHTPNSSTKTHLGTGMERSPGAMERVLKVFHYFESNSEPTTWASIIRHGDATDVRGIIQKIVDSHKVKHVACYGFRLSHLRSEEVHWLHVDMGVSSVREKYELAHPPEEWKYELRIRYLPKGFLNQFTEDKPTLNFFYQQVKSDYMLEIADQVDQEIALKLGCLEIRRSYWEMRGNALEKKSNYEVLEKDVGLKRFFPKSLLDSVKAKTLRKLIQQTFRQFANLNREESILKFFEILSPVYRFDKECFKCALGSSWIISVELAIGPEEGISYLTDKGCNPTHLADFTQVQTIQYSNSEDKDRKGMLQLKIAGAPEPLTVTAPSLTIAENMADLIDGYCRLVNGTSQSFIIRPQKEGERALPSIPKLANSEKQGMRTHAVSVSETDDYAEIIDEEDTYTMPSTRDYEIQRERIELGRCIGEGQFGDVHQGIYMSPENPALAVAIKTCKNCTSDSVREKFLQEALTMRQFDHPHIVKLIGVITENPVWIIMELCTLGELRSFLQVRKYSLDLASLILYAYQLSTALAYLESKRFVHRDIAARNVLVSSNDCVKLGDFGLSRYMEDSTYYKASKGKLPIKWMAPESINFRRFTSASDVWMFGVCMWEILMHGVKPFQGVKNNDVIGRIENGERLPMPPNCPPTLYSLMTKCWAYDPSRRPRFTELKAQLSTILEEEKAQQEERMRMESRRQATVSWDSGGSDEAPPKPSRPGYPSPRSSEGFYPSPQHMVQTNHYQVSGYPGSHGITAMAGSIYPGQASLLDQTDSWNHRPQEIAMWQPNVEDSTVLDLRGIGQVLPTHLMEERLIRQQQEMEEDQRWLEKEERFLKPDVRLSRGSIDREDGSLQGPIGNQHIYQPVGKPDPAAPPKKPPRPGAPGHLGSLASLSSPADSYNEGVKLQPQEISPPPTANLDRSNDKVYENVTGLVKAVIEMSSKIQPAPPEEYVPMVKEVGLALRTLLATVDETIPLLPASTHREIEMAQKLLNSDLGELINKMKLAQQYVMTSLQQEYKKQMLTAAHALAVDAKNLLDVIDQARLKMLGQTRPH
# [2] = cells; details: Homo sapiens, YY-8103, 48 h
# [3] = tested on: SMMC-7721; assay: cells; details: Homo sapiens, SMMC-7721, 48 h
# [4] = tested on: SMMC-7721; assay: Antitumor activity against human […] cells xenografted in BALB/c nude mouse assessed as tumor size at 10 mg/kg, ip administered for 19 days (reference value: 600.8 mm3); format: functional; details: time 19 day
# Procedure, shortened: (§1)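 Male BALB/c nude mice, six weeks old, inoculated s.c. with 1.0 × 10⁷ SMMC7721 cells. Dosing began at mean tumour 25e35 mm³; five randomized groups, n = 8. Solvent DMSO/propylene glycol/PBS 2:5:3 (vehicle 1.0 mL/kg), all given i.p. every 3 days. Tumour size (calipers) and body weight taken before each dose. V = length × width²/2. TGI = [1 − (T−T₀)/(C−C₀)] × 100.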
# [5] = Half life in Sprague-Dawley rat at 10 mg/kg, po measured upto 24 hrs by LC-MS/MS analysis; format: ADME, organism-based; details: in vivo
# Procedure, shortened: (§2)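 Male SD rats, 6e8 weeks, 220 30 g, three per route (p.o. or i.v.). Compound given in DMSO/Solutol/saline (5/10/85). Centrifuged 6800 g for 6 min at 2e8 °C, frozen near −80 °C, analysed by LC-MS/MS. Mean ± SEM, n = 3.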
# [6] = Half life in Sprague-Dawley rat at 2 mg/kg, iv measured upto 24 hrs by LC-MS/MS analysis; format: ADME, organism-based; details: in vivo; procedure, shortened: as §2
# [7] = Tmax in Sprague-Dawley rat at 10 mg/kg, po measured upto 24 hrs by LC-MS/MS analysis; format: ADME, organism-based; details: in vivo; procedure, shortened: as §2
# [8] = Tmax in Sprague-Dawley rat at 2 mg/kg, iv measured upto 24 hrs by LC-MS/MS analysis; format: ADME, organism-based; details: in vivo; procedure, shortened: as §2
# [9] = Cmax in Sprague-Dawley rat at 10 mg/kg, po measured upto 24 hrs by LC-MS/MS analysis; format: ADME, organism-based; design: route oral, dose 10 mg/kg, time <=24; details: in vivo; procedure, shortened: as §2
# [10] = Cmax in Sprague-Dawley rat at 2 mg/kg, iv measured upto 24 hrs by LC-MS/MS analysis; format: ADME, organism-based; design: route intravenous, dose 2 mg/kg, time <=24; details: in vivo; procedure, shortened: as §2
# [11] = AUC (0 to t) in Sprague-Dawley rat at 10 mg/kg, po measured upto 24 hrs by LC-MS/MS analysis; format: ADME, organism-based; design: route oral, dose 10 mg/kg, time <=24; details: in vivo; procedure, shortened: as §2
# [12] = AUC (0 to t) in Sprague-Dawley rat at 2 mg/kg, iv measured upto 24 hrs by LC-MS/MS analysis; format: ADME, organism-based; design: route intravenous, dose 2 mg/kg, time <=24; details: in vivo
# [13] = AUC (0 to infinity) in Sprague-Dawley rat at 10 mg/kg, po by LC-MS/MS analysis; format: ADME, organism-based; design: time infinity, route oral, dose 10 mg/kg; details: in vivo; procedure, shortened: as §2
# [14] = AUC (0 to infinity) in Sprague-Dawley rat at 2 mg/kg, iv by LC-MS/MS analysis; format: ADME, organism-based; design: route intravenous, time infinity, dose 2 mg/kg; details: in vivo; procedure, shortened: as §2
# [15] = Volume of distribution at steady state in Sprague-Dawley rat at 2 mg/kg, iv measured upto 24 hrs by LC-MS/MS analysis; format: ADME, organism-based; details: in vivo; procedure, shortened: as §2
# [16] = MRT (0 to t) in Sprague-Dawley rat at 10 mg/kg, po measured upto 24 hrs by LC-MS/MS analysis; format: ADME, organism-based; details: in vivo; procedure, shortened: as §2
# [17] = MRT (0 to t) in Sprague-Dawley rat at 2 mg/kg, iv measured upto 24 hrs by LC-MS/MS analysis; format: ADME, organism-based; details: in vivo; procedure, shortened: as §2
# [18] = MRT (0 to infinity) in Sprague-Dawley rat at 10 mg/kg, po by LC-MS/MS analysis; format: ADME, organism-based; details: in vivo; procedure, shortened: as §2
# [19] = MRT (0 to infinity) in Sprague-Dawley rat at 2 mg/kg, iv by LC-MS/MS analysis; format: ADME, organism-based; details: in vivo; procedure, shortened: as §2
# [20] = Oral bioavailability in Sprague-Dawley rat 10 mg/kg measured upto 24 hrs by LC-MS/MS analysis; format: ADME, organism-based; details: in vivo; procedure, shortened: as §2
# [21] = Acute toxicity in Kunming mouse assessed as body weight at 5 to 200 mg/kg, ip observed for 10 days; format: organism-based; details: in vivo, 240 h, dose 5-200 mg/kg, time 10 day
# Procedure, shortened: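 Kunming mice (18-22 g), 30 animals in 5 groups of 6 (3 male, 3 female); single intraperitoneal dose of 0, 5, 10, 50 or 200 mg/kg in DMSO/propylene glycol/PBS (2/5/3). Animals observed and weighed daily for 10 days.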
# [22] = Toxicity in BALB/c nude mouse assessed as effect on body weight at 10 to 30 mg/kg, ip administered for 19 days; format: organism-based; details: in vivo, 456 h, dose 10-30 mg/kg, time 19 day
# Procedure, shortened: (§3)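 Six-week-old male BALB/c nude mice bearing subcutaneous SMMC7721 xenografts (1.0 × 10⁷ cells); dosing started at mean tumor 25-35 mm³, n = 8 per group. Ip every 3 days in DMSO/propylene glycol/PBS (2:5:3); vehicle 1.0 mL/kg as negative control. Body weight weighed and deaths recorded every 3 days before each dose, through day 19.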
# [23] = tested on: SMMC-7721; assay: Antitumor activity against human […] cells xenografted in BALB/c nude mouse assessed as tumor size at 30 mg/kg, ip administered for 19 days (reference value: 600.8 mm3); format: functional; details: time 19 day; procedure, shortened: as §1
# [24] = tested on: SMMC-7721; assay: Antitumor activity against human […] cells xenografted in BALB/c nude mouse assessed as tumor growth inhibition at 30 mg/kg, ip administered for 19 days; format: functional; details: SMMC-7721, ip, 456 h, time 19 day, read-out: TGI; procedure, shortened: as §1
# [25] = Clearance in Sprague-Dawley rat at 2 mg/kg, iv measured upto 24 hrs by LC-MS/MS analysis; format: ADME, organism-based; details: in vivo; procedure, shortened: as §2
# [26] = Toxicity in BALB/c nude mouse assessed as animal's mortality at 10 to 30 mg/kg, ip administered for 19 days; format: organism-based; details: in vivo, 456 h, dose 10-30 mg/kg, time 19 day; procedure, shortened: as §3
# [27] = molecular target: T1, Focal adhesion kinase 1; assay: Inhibition of FAK phosphorylation in human HCC cells assessed as upregulation of FOXO phosphorylation at 30 uM by KEGG analysis; format: cell-based
# Target sequence in this assay (Q05397 2-1052 limits assumed): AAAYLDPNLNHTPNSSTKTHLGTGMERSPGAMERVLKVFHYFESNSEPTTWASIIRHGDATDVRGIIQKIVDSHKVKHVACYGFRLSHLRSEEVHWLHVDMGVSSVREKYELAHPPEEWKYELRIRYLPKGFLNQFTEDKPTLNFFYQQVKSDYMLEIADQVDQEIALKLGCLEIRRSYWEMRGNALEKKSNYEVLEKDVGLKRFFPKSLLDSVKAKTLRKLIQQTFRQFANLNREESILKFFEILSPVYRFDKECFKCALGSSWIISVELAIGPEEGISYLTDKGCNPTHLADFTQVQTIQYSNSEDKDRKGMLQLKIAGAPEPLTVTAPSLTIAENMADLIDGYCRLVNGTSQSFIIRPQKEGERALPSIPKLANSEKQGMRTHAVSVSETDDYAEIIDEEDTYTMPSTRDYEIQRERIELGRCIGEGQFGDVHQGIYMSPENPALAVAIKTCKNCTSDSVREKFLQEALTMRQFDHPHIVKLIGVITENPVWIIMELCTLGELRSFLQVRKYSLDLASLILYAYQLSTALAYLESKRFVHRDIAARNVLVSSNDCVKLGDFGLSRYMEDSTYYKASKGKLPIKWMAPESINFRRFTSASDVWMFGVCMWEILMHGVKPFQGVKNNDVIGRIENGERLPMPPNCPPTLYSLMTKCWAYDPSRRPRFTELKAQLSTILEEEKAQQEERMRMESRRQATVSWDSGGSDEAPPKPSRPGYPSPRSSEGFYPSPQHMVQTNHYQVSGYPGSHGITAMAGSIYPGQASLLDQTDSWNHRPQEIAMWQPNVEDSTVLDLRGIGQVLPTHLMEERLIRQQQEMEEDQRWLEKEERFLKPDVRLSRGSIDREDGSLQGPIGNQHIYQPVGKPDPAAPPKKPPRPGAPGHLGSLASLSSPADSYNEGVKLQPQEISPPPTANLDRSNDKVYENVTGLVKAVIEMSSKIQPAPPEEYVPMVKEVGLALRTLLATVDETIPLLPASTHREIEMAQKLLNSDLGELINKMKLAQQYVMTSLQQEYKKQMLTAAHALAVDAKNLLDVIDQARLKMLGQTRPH
# [28] = Upregulation of integrin beta1 phosphorylation at Thr788 residue in human HCC cells at 30 uM by KEGG analysis relative to control; format: functional
# [29] = molecular target: T1, Focal adhesion kinase 1; assay: Inhibition of FAK phosphorylation in human HCC cells at 30 mg/kg by KEGG analysis
# Target sequence in this assay (Q05397 2-1052 limits assumed): as above
# [30] = molecular target: T1, Focal adhesion kinase 1; assay: Inhibition of FAK phosphorylation in human HCC cells assessed as reduction in Akt phosphorylation at 30 mg/kg by KEGG analysis
# Target sequence in this assay (Q05397 2-1052 limits assumed): as above
# [31] = molecular target: T1, Focal adhesion kinase 1; assay: Inhibition of FAK phosphorylation in human HCC cells assessed as reduction in PDK1 phosphorylation at 30 mg/kg by KEGG analysis
# Target sequence in this assay (Q05397 2-1052 limits assumed): as above
# [32] = molecular target: T1, Focal adhesion kinase 1; assay: Inhibition of FAK phosphorylation in human HCC cells assessed as reduction in mTOR phosphorylation at 30 mg/kg by KEGG analysis
# Target sequence in this assay (Q05397 2-1052 limits assumed): as above
# [33] = molecular target: T1, Focal adhesion kinase 1; assay: Inhibition of FAK phosphorylation in human HCC cells assessed as reduction in NFkappaB phosphorylation at 30 mg/kg by KEGG analysis
# Target sequence in this assay (Q05397 2-1052 limits assumed): as above
# [34] = Toxicity in BALB/c nude mouse assessed as animal's mortality at 30 mg/kg, ip measured on day 11; format: organism-based; details: in vivo, 264 h, time 11 day; procedure, shortened: as §3
# [35] = Toxicity in BALB/c nude mouse assessed as effect on body weight at 30 mg/kg, ip administered for 19 days; format: organism-based; details: in vivo, 456 h, time 19 day; procedure, shortened: as §1
compound,measurement,setting,value
CN(c1ncccc1CNc1nc(Nc2ccccc2)nc2[nH]cc(F)c12)S(C)(=O)=O,pIC50,[1],7.49
same,pIC50,[2],< 4.00
same,pIC50,[3],< 4.00
CN(c1ncccc1CNc1nc(Nc2ccc(F)cc2)nc2[nH]cc(F)c12)S(C)(=O)=O,pIC50,[1],7.42
same,pIC50,[2],< 4.00
same,pIC50,[3],4.55
COc1cccc(Nc2nc(NCc3cccnc3N(C)S(C)(=O)=O)c3c(F)c[nH]c3n2)c1C,pIC50,[1],7.12
same,pIC50,[2],< 4.00
same,pIC50,[3],< 4.00
Cc1c[nH]c2nc(Nc3ccc4c(c3)CC(=O)N4)nc(NCc3cccnc3N(C)S(C)(=O)=O)c12,pIC50,[1],7.19
same,pIC50,[2],4.91
same,pIC50,[3],4.73
Cc1cc2c(NCc3cccnc3N(C)S(C)(=O)=O)nc(Nc3ccc4c(c3)CC(=O)N4)nc2[nH]1,pIC50,[1],4.92
same,pIC50,[2],< 4.00
same,pIC50,[3],< 4.00
COc1cc(Nc2nc(NCc3cccnc3N(C)S(C)(=O)=O)c3c(F)c[nH]c3n2)cc(OC)c1OC,pIC50,[1],7.77
same,pIC50,[2],< 4.00
same,pIC50,[3],< 4.00
CN(c1ncccc1CNc1nc(Nc2ccc3c(c2)CC(=O)N3)nc2[nH]cc(F)c12)S(C)(=O)=O,pIC50,[1],7.66
same,pIC50,[2],4.62
same,pIC50,[3],4.14
CNC(=O)c1ccccc1Nc1nc(Nc2cccc(NC(C)=O)c2)nc2[nH]cc(F)c12,Activity,[4],348.3 mm3
same,pIC50,[1],7.92
same,half-life,[5],3.65 h
same,half-life,[6],1.46 h
same,Tmax,[7],4.67 h
same,Tmax,[8],4.8 min
same,Cmax,[9],15.4 ng/mL
same,Cmax,[10],5020 ng/mL
same,AUC(0-t) at 24 h,[11],95.5 ng·h/mL
same,AUC(0-t) at 24 h,[12],2300 ng·h/mL
same,AUC(0-inf),[13],119 ng·h/mL
same,AUC(0-inf),[14],2300 ng·h/mL
same,Vdss,[15],1.8426 L/kg
same,MRT last at 24 h,[16],4.54 h
same,MRT last at 24 h,[17],0.51 h
same,MRT inf,[18],6.62 h
same,MRT,[19],0.53 h
same,bioavailability,[20],0.83%
same,Activity,[21],Non-Toxic
same,Activity,[22],Non-Toxic
same,Activity,[23],153.5 mm3
same,inhibition in vivo at 30 mg/kg,[24],78.6%
same,CL,[25],14.49 mL/min/kg
same,Activity,[26],Non-Toxic
same,inhibition,[27],Active
same,fold change (FC),[28],2.82
same,pIC50,[2],5.62
same,pIC50,[3],5.00
same,inhibition,[29],Active
same,inhibition,[30],Active
same,inhibition,[31],Active
same,inhibition,[32],Active
same,inhibition,[33],Active
COc1ccc(Nc2nc(NCc3cccnc3N(C)S(C)(=O)=O)c3c(F)c[nH]c3n2)cc1OC,pIC50,[1],7.82
same,pIC50,[2],4.74
same,pIC50,[3],4.26
CN(c1ncccc1CNc1nc(Nc2ccc3c(c2)CC(=O)N3)ncc1C(F)(F)F)S(C)(=O)=O [PF-00562271],Activity,[34],Toxic
same,Activity,[23],295.9 mm3
same,inhibition in vivo at 30 mg/kg,[24],54.1%
same,Activity,[35],Non-Toxic
CNC(=O)c1ccccc1Nc1nc(Nc2ccc(N3CCOCC3)cc2OC)nc2[nH]cc(F)c12,pIC50,[1],7.64
same,pIC50,[2],4.85
same,pIC50,[3],4.47
CNC(=O)c1ccccc1Nc1nc(Nc2cccc(CNC(C)=O)c2)nc2[nH]cc(F)c12,pIC50,[1],7.85
same,pIC50,[2],5.97
same,pIC50,[3],4.73
CN(c1ncccc1CNc1nc(Nc2ccc(F)c(Cl)c2)nc2[nH]cc(F)c12)S(C)(=O)=O,pIC50,[1],7.39
same,pIC50,[2],4.08
same,pIC50,[3],< 4.00

# Source: ChEMBL document CHEMBL4831494, “Synthesis and evaluation of FAK inhibitors with a 5-fluoro-7H-pyrrolo[2,3-d]pyrimidine scaffold as anti-hepatocellular carcinoma agents” (Eur J Med Chem, 2021)
